Experimental data: ChEMBL document CHEMBL3407400, “Design, synthesis and biological evaluations of chirally pure 1,2,3,4-tertrahydroisoquinoline analogs as anti-cancer agents” (Eur J Med Chem, 2015)
The source made the active and inactive calls. No cut-off for these calls is given here.

What was measured:
[1] = test system: MCF7; experiment: Anticancer activity against human MCF7 cells after 48 hrs by MTT assay; assay type: functional, cell-based; settings: MCF7, 48 h
How it was run: (§1)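 Cell lines held in DMEM or MEM with 10% FBS and antibiotic-antimycotic at 37 °C, 5% CO2. Cells seeded at 1 × 10⁴ per well in DMEM with 10% FBS and left 24 h. Compounds diluted in medium and added alongside vehicle control for 48 h. MTT (5 mg/mL) added for 4 h, formazan dissolved in DMSO, absorbance read at 570 nm.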

[2] = test system: A549; experiment: Anticancer activity against human A549 cells after 48 hrs by MTT assay; assay type: functional, cell-based; settings: A549, 48 h; how it was run: as §1
[3] = test system: DU-145; experiment: Anticancer activity against human DU145 cells after 48 hrs by MTT assay; assay type: functional, cell-based; settings: DU-145, 48 h; how it was run: as §1
[4] = test system: HeLa; experiment: Anticancer activity against human HeLa cells after 48 hrs by MTT assay; assay type: functional, cell-based; how it was run: as §1
[5] = test system: HepG2; experiment: Anticancer activity against human HepG2 cells after 48 hrs by MTT assay; assay type: functional, cell-based; settings: HepG2, 48 h; how it was run: as §1
[6] = test system: DU-145; experiment: Cell cycle arrest in human DU145 cells assessed as subG1 phase at 1 uM after 48 hrs by propidium iodide based flow cytometry (reference value: 9.36 %); assay type: functional
[7] = test system: DU-145; experiment: Cell cycle arrest in human DU145 cells assessed as G0/G1 phase at 1 uM after 48 hrs by propidium iodide based flow cytometry (reference value: 79.15 %); assay type: functional
[8] = test system: DU-145; experiment: Cell cycle arrest in human DU145 cells assessed as S phase at 1 uM after 48 hrs by propidium iodide based flow cytometry (reference value: 1.65 %); assay type: functional
[9] = test system: DU-145; experiment: Cell cycle arrest in human DU145 cells assessed as G2/M phase at 1 uM after 48 hrs by propidium iodide based flow cytometry (reference value: 6.75 %); assay type: functional
[10] = test system: DU-145; experiment: Cell cycle arrest in human DU145 cells assessed as subG1 phase at 0.5 uM after 48 hrs by propidium iodide based flow cytometry (reference value: 9.36 %); assay type: functional
[11] = test system: DU-145; experiment: Cell cycle arrest in human DU145 cells assessed as G0/G1 phase at 0.5 uM after 48 hrs by propidium iodide based flow cytometry (reference value: 79.15 %); assay type: functional
[12] = test system: DU-145; experiment: Cell cycle arrest in human DU145 cells assessed as S phase at 0.5 uM after 48 hrs by propidium iodide based flow cytometry (reference value: 1.65 %); assay type: functional
[13] = test system: DU-145; experiment: Cell cycle arrest in human DU145 cells assessed as G2/M phase at 0.5 uM after 48 hrs by propidium iodide based flow cytometry (reference value: 6.75 %); assay type: functional
[14] = target: Tubulin; experiment: Inhibition of tubulin (unknown origin) polymerization by fluorescence assay; assay type: protein-complex assay, Homo sapiens
[15] = test system: DU-145; experiment: Disruption of microtubule network in human DU145 cells at 50 uM after 48 hrs by immunohistochemistry analysis; assay type: cell-based
[16] = test system: DU-145; experiment: Induction of apoptosis in human DU145 cells assessed as DNA fragmentation at 0.5 uM after 48 hrs by agarose gel electrophoresis; assay type: functional, cell-based
How it was run: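 DU-145 cells (1 × 10⁶) seeded, then treated 24 h later for 48 h. Lysate cleared, then digested with SDS/RNase A (2 h, 56 °C) and proteinase K (2 h, 37 °C). DNA precipitated with ammonium acetate and ice-cold ethanol, dissolved in TE. Laddering resolved on 2% agarose.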

[17] = test system: DU-145; experiment: Induction of apoptosis in human DU145 cells assessed as activation of caspase 3 at 0.5 to 1 uM after 48 hrs by fluorometric assay relative to control; assay type: functional
How it was run: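 DU-145 cells treated for 48 h. Fluorometric caspase-3 kit used: […] substrate added to cell lysate, 1 h at 37 °C. Fluorescence read at excitation 400 nm, emission 505 nm.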

[18] = test system: DU-145; experiment: Induction of apoptosis in human DU145 cells assessed as down regulation of Bcl2 at 0.5 uM after 48 hrs by Western blot analysis relative to control; assay type: functional, cell-based
[19] = test system: DU-145; experiment: Induction of apoptosis in human DU145 cells assessed as up regulation of Bax at 0.5 uM after 48 hrs by Western blot analysis relative to control; assay type: functional, cell-based
[20] = test system: DU-145; experiment: Induction of apoptosis in human DU145 cells assessed as necrotic cells at 0.5 uM after 48 hrs by annexin V FITC/PI dual staining assay (reference value: 0.31 %); assay type: functional
[21] = test system: DU-145; experiment: Induction of apoptosis in human DU145 cells assessed as viable cells at 0.5 uM after 48 hrs by annexin V FITC/PI dual staining assay (reference value: 96.45 %); assay type: functional; settings: DU-145, 48 h, read-out: Activity
[22] = test system: DU-145; experiment: Induction of apoptosis in human DU145 cells assessed as late apoptotic cells at 0.5 uM after 48 hrs by annexin V FITC/PI dual staining assay (reference value: 2.47 %); assay type: functional
[23] = test system: DU-145; experiment: Induction of apoptosis in human DU145 cells assessed as early apoptotic cells at 0.5 uM after 48 hrs by annexin V FITC/PI dual staining assay (reference value: 0.77 %); assay type: functional
[24] = test system: DU-145; experiment: Induction of apoptosis in human DU145 cells assessed as necrotic cells at 1 uM after 48 hrs by annexin V FITC/PI dual staining assay (reference value: 0.31 %); assay type: functional
[25] = test system: DU-145; experiment: Induction of apoptosis in human DU145 cells assessed as viable cells at 1 uM after 48 hrs by annexin V FITC/PI dual staining assay (reference value: 96.45 %); assay type: functional; settings: DU-145, 48 h, read-out: Activity
[26] = test system: DU-145; experiment: Induction of apoptosis in human DU145 cells assessed as late apoptotic cells at 1 uM after 48 hrs by annexin V FITC/PI dual staining assay (reference value: 2.47 %); assay type: functional
[27] = test system: DU-145; experiment: Induction of apoptosis in human DU145 cells assessed as early apoptotic cells at 1 uM after 48 hrs by annexin V FITC/PI dual staining assay (reference value: 0.77 %); assay type: functional

| IC50 [1] | IC50 [2] | IC50 [3] | IC50 [4] | IC50 [5] | Structure (SMILES) | Activity [6] | Activity [7] | Activity [8] | Activity [9] | also measured |
| --- | --- | --- | --- | --- | --- | --- | --- | --- | --- | --- |
| 5.49 µM | 2.45 µM | 1.23 µM | 7.31 µM | 1.7 µM | Cc1ccc(S(=O)(=O)N2C[C@H]3[C@H](OCc4ccccc4)c4ccccc4CN3C(=O)[C@@H]2C)cc1 | 6.74% | 46.67% | 1.83% | 40.27% | Activity [10]: 8.25%; Activity [11]: 68.53%; Activity [12]: 2.8%; Activity [13]: 16.96%; IC50 [14]: 3.55 µM; Activity [15]: Active; Activity [16]: Active; fold change (FC) [17]: 3; Activity [18]: Active; Activity [19]: Active; Activity [20]: 0.82%; viability at 0.5 µM [21]: 92.8%; Activity [22]: 4.45%; Activity [23]: 1.88%; Activity [24]: 4.7%; viability at 1 µM [25]: 69.2%; Activity [26]: 21.14%; Activity [27]: 4.94% |
| 17.6 µM | 13.7 µM | 7.41 µM | 20.3 µM | 10.8 µM | Cc1ccc(S(=O)(=O)N2C[C@H]3[C@H](OCc4ccccc4)c4ccccc4CN3C(=O)[C@@H]2Cc2ccccc2)cc1 | – | – | – | – | – |
| 79.4 µM | 37.1 µM | 39.8 µM | 56.3 µM | 57.5 µM | Cc1ccc(S(=O)(=O)Nc2ccccc2C(=O)N2Cc3ccccc3[C@@H](OCc3ccccc3)[C@@H]2CO)cc1 | – | – | – | – | – |
| 14.8 µM | 7.37 µM | 4.67 µM | 21 µM | 5.37 µM | Cc1ccc(S(=O)(=O)N[C@@H](C)C(=O)N2Cc3ccccc3[C@@H](OCc3ccccc3)[C@@H]2CO)cc1 | – | – | – | – | – |
| 21.8 µM | 6.46 µM | 9.77 µM | 12.5 µM | 11.4 µM | COc1ccc(C(=O)N2Cc3ccccc3[C@@H](OCc3ccccc3)[C@@H]2CO)c(O)c1 | – | – | – | – | – |
| 57.3 µM | 32.3 µM | 29.3 µM | 58.3 µM | 24.6 µM | O=C(/C=C/c1ccc(F)cc1)N1Cc2ccccc2[C@@H](OCc2ccccc2)[C@@H]1CO | – | – | – | – | – |
| 8.71 µM | 6.91 µM | 1.26 µM | 12.3 µM | 2.24 µM | Cc1ccc(S(=O)(=O)N[C@@H](Cc2ccccc2)C(=O)N2Cc3ccccc3[C@@H](OCc3ccccc3)[C@@H]2CO)cc1 | – | – | – | – | – |
| – | – | – | – | – | COC(=O)Nc1nc2cc(C(=O)c3cccs3)ccc2[nH]1 [NOCODAZOLE] | 4.52% | 48.19% | 0.86% | 43.4% | Activity [15]: Active |
| 24.4 µM | 5.62 µM | 4.07 µM | 26.8 µM | 5.37 µM | O=C(/C=C/c1ccc([N+](=O)[O-])cc1)N1Cc2ccccc2[C@@H](OCc2ccccc2)[C@@H]1CO | – | – | – | – | – |

| Structure (SMILES) | IC50 [1] | IC50 [2] | IC50 [3] | IC50 [4] | IC50 [5] | Activity [6] | Activity [7] | Activity [8] | Activity [9] | also measured |
| --- | --- | --- | --- | --- | --- | --- | --- | --- | --- | --- |
| COc1cc([C@@H]2c3cc4c(cc3[C@@H](O[C@@H]3O[C@@H]5CO[C@@H](C)O[C@H]5[C@H](O)[C@H]3O)[C@H]3COC(=O)[C@H]23)OCO4)cc(OC)c1O [ETOPOSIDE] | 2.69 µM | 3.01 µM | 1.98 µM | 3.23 µM | 2.45 µM | 7.13% | 48.84% | 1.45% | 38.75% | – |
